Measurements collected from several papers.
Protocols differ between the studies behind these lines.
Target: Adenosine receptor A1 (ADORA1, Homo sapiens, UniProt P30542)
Sequence (P30542 1-326, as in one of the studies): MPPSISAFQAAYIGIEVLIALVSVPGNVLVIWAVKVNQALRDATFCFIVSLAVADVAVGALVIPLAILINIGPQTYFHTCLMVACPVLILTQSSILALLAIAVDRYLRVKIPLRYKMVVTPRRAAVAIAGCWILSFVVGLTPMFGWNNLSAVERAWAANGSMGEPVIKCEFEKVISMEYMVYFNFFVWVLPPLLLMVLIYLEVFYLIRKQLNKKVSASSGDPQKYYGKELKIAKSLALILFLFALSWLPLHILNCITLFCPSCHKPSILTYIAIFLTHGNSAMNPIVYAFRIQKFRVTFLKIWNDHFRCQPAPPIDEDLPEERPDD

SMILES | observed | method | tested at | setting | inhibition
Cn1c(=O)[nH]c2nc[nH]c2c1=O | ligand displacement | radioligand | 30 µM | cell membranes | 78%
C=CN1CCCn2c1nc1c2c(=O)n(C)c(=O)n1C | ligand displacement | radioligand | 10 µM | cell membranes | 21%
CNc1nc(Cl)nc2c1ncn2[C@@H]1OC[C@@H](O)[C@H]1O | ligand displacement | radioligand | 10 µM | cell membranes | < 10%
Ic1cccc2cnccc12 | ligand displacement | radioligand | 10 µM | – | -5%
CNc1ncnc2c1ncn2[C@@H]1OC[C@@H](O)[C@H]1O | ligand displacement | radioligand | 10 µM | cell membranes | < 10%
Oc1cccc(Nc2nc(-c3ccc(F)cc3F)cs2)c1 | cell-free assay | – | 10 µM | – | 46.5%
O=C(Nc1ccc(S(=O)(=O)N2CCC(Cl)CC2)cc1)c1ccc([N+](=O)[O-])o1 | ligand displacement | radioligand | 10 µM | – | 12%
O=C1N=C(N2CCCCN2)S/C1=C\c1ccc(F)cc1O | ligand displacement | radioligand | 10 µM | – | < 10%
CNC(=O)[C@@]12C[C@@H]1[C@@H](n1cnc3c(NC)nc(C#C[c-]4cccc4)nc31)[C@H](O)[C@@H]2O.[Fe+2].c1cc[cH-]c1 | ligand displacement | radioligand | 10 µM | cell membranes | 25%
O[C@@H]1[C@H](O)CO[C@H]1n1cnc2c(NCc3cccc(F)c3)ncnc21 | ligand displacement | radioligand | 10 µM | cell membranes | 16%
O=C(c1ccc(Cl)cc1)N(Cc1ccccc1)C1CCCCC1 | cell-free assay | – | 10 µM | – | 1.7%
